Source: PubChem BioAssay (several laboratories)
Yeast superoxide: yeast age-related superoxide inhibition as caloric restriction mimetic. S. cerevisiae aged cells, superoxide DHE fluorescence; active compounds read low. superoxide response (% of plate mean), % at 10 µM. 0.18% of 330,000 active. AID 2690;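 active = superoxide response under a set limit, about three screen SD below normal, cut at about 65% in these data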;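 note: yeast aged for seven days with compound at 30 °C before DHE staining; 100% = average MFI of all compound-treated wells on the plate with controls excluded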
rRNA inh HTS: inhibits bacterial ribosomal RNA function over humanized ribosomes; E. coli WT GFP vs humanized-ribosome RFP mutants, fluorescence, 24 h; active compounds read low; DMSO median 0, no signal -100; GFP signal change (wild-type ribosome), % (concentration not given with the values); 1.6% of 350,000 active; AID 720706;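 active = significant combined selectivity score with lowered wild-type GFP, culture density cut under 30%, mutant RFP and density less affected; inactive = any of these conditions unmet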
SUMO Mot1 rescue: blocks SUMOylation pathway, rescuing yeast Mot1-301 growth; S. cerevisiae Mot1-301 growth rescue, ATP luminescence, 38.5C; percent above DMSO median, 100 means doubled; growth rescue, % at 18.8 µM; 1% of 320,000 active; AID 2716;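 active = every valid replicate shows activation above 250% relative to neutral control wells; inactive = the rest, any valid replicate at or below 250%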;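 note: OY570 slx delta 5 strain wells were the positive control but not used for scaling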
PglD inh: inhibitors of Campylobacter jejuni PglD acetyltransferase. inhibition, % at 12.5 µM. AID 602405. 0.098% of 360,000 active. purified PglD enzyme, DTNB colorimetric CoA detection; in the data active = inhibition above about 16%, passing the limit was not always enough
Cneo AK release: Cryptococcus neoformans lysis via adenylate kinase release. lysis activity, % at 15 µM. C. neoformans lysis, adenylate kinase release luminescence, 4 h; normalised: neutral wells 0, clomiphene wells 100. 0.2% of 360,000 active. AID 651654;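 active = mean lysis activity across replicates of at least 80%, whatever share of replicates individually reach that level; inactive = mean lysis activity below 80%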
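Schedule: static 4 h at 37 °C with compound, 1 h detection; system: C. neoformans cells; benchmarks: Clomiphene as positive control; buffer or medium: fresh YPD medium; measure: luminescence rise reflecting yeast cell lysis; measured by: luminescent adenylate kinase detection reagent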
Yeast Mot1 SUMO: inhibits SUMO pathway, affecting Mot1-301 yeast growth; shares compounds with SUMO Mot1 rescue; S. cerevisiae Mot1-301 galactose growth, ATP luminescence, 24 h; -100 = growth of slx-deleted rescue strain; growth activity, percent, % at 42 µM; 2,300 tested, under 10 active;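 active = Signal drops as the depositor expects, and the fitted half-maximal dose is no more than ten times the top valid tested dose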;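 note: more negative values mean stronger growth rescue toward the control strain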
Numbers without * were called inactive; nt = no result shown; + = active, no number. In the library only some 2.2% were active in any assay of this set; here they are far more common.

SMILES	Yeast superoxide	rRNA inh HTS	SUMO Mot1 rescue	PglD inh	Cneo AK release	Yeast Mot1 SUMO
O=C(Nc1ccc2c(c1)[C@@H]1C[C@@H](CC(=O)N3CCCCC3)O[C@H](CO)[C@@H]1O2)c1ccc2c(c1)OCO2	nt	-4	nt	0	8	nt
CCCNC(=O)N1CC2(CN(S(=O)(=O)c3ccccc3)C2)c2c(n(C)c3cc(OC)ccc23)[C@@H]1CO	nt	-5	nt	nt	nt	nt
O=C(NCCN1CCCCC1)[C@H]1N[C@H]2c3ccc(-c4cccnc4)c(=O)n3C[C@H]2[C@@H]1CO	nt	2	nt	-4	2	nt
Cc1noc(C)c1NC(=O)Nc1ccc2c(c1)C(=O)N([C@@H](C)CO)C[C@@H](C)[C@H](CN(C)S(=O)(=O)c1cccs1)O2	nt	3	nt	-1	-5	nt
C[C@H]1CN([C@@H](C)CO)C(=O)c2cc(-c3ccc(F)cc3)cnc2O[C@H]1CN(C)C(=O)Nc1ccccc1F	nt	2	nt	1	2	nt
COC(=O)C1CCN(S(=O)(=O)Cc2ccccc2)CC1	95	2	689*	-3	2	0
C[C@H]1CN([C@@H](C)CO)S(=O)(=O)c2ccc(C3=CCCCC3)cc2O[C@@H]1CN(C)C(=O)C1CC1	nt	-4	nt	1	0	nt
CCOC(=O)c1sc(NC(=O)CSc2n[nH]c(-c3ccc(Cl)cc3Cl)n2)c(C#N)c1C	113	nt	459*	-3	-1	0
Fc1cccc(NC(=S)N2CCn3cccc3C2c2cccnc2)c1 (stereo not given)	130	-3	497*	3	-1	0
Cc1ccc(-c2ccc(/C=N/n3cnnc3)o2)cc1	108	-2	505*	nt	nt	-1
C[C@H](CO)N1C[C@H](C)[C@@H](CN(C)C(=O)Oc2ccccc2)OCc2ccccc2-c2ccccc2C1=O	nt	-1	nt	0	-1	nt
O=C(NCCCN1CCOCC1)C1CCC(=O)N1CCc1ccccc1 (stereo not given)	95	12	408*	1	1	-1
c1ccc(-c2nc(NCc3ccco3)c3ccccc3n2)nc1	93	nt	505*	2	6	0
Cc1cc(-c2ccccc2)n(-c2ccc(C(=O)NC(C)C)cc2)n1	108	nt	645*	-10	-4	0
CCOC(=O)c1sc(N/N=C/c2ccc(N(C)C)cc2)nc1C	93	6	+	-1	-1	0
CC(=O)c1ccc(-n2c(CCC(=O)O)ccc2-c2cccs2)cc1	83	4	6	4	-1	nt
C[C@H]1CN([C@@H](C)CO)C(=O)c2cc(NS(=O)(=O)c3ccccc3)ccc2O[C@H]1CN(C)C(=O)NC1CCCCC1	nt	0	nt	-1	-1	nt
O=S(=O)(Nc1ccc(-c2nc3cccnc3s2)cc1)c1cc(F)ccc1F	95	-20*	370*	nt	nt	-1
C[C@@H]1CCCCO[C@H](CN(C)CC2CCCCC2)[C@@H](C)CN([C@@H](C)CO)C(=O)c2cc(NS(=O)(=O)c3cccs3)ccc2O1	nt	1	nt	2	10	nt
O=C(NCc1cccc(F)c1F)C1CCC(=O)N(C2CC2)C1 (stereo not given)	96	9	421*	-2	0	0
C/C=C/c1cnc2c(c1)C(=O)N([C@H](C)CO)C[C@@H](C)[C@@H](CN(C)S(=O)(=O)c1ccccc1F)O2	nt	1	nt	-3	4	nt
CC(C)NC(=O)N[C@@H]1CC[C@@H](CCNC(=O)C2CC2)O[C@H]1CO	nt	3	nt	-1	-6	nt
CC1=C(C(=O)N2CCOCC2)C(c2ccc(O)cc2)NC(=S)N1 (stereo not given)	88	nt	583*	nt	nt	0
Cc1ccc(C)c(OCCCC(=O)N2CCOCC2)c1	99	8	689*	-2	3	1
CCC(=O)Nc1nc(CC(=O)Nc2ccccc2OC)cs1	98	nt	+	2	3	0
C[C@@H]1CN([C@H](C)CO)C(=O)c2cc(Br)cnc2O[C@H]1CN(C)Cc1ccncc1	nt	2	nt	-2	1	nt
Cc1ccc(NC(=O)/C=N/OCC(=O)NCc2ccccc2Cl)cc1	92	1	464*	-2	-7	0
Cc1cc2c(cc1C)-c1nnc(-c3ccc4ccccc4n3)n1C(C)(C)C2	108	nt	644*	nt	nt	0
